ChEMBL document CHEMBL1142527, “Tricyclic [1,2,4]triazine 1,4-dioxides as hypoxia selective cytotoxins” (J Med Chem, 2008)

Legend:
[1] = Solubility at 22 degC in culture medium in presence of 5% fetal calf serum; type: physicochemical
Outline: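 Solubility of the HCl salts is determined in culture medium containing 5% fetal calf serum at 22 °C.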

HT-29 [2] = test: Metabolic stability in human HT-29 multicellular layer assessed as apparent first-order rate constant under anoxic condition; type: ADME, cell-based
Outline: (§1)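 Stirred single-cell suspensions of anoxic HT29 cells are exposed for 3 h at a drug concentration giving roughly one log kill by 1 h. Clonogenic survival is followed, and extracellular drug is monitored by HPLC. Concentration-time data are fitted for the apparent first-order metabolic rate constant k_met, scaled to MCL cell density. CT₁₀ and M₁₀ (drug metabolized at 10% survival) are interpolated from the fitted PK/PD model.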

HT-29 [3] = test: Drug metabolism in human HT-29 cells assessed as amount of drug metabolized for one log of cell kill at their CT10 concentration for 1 hr; type: ADME, cell-based; settings: ht-29, 1 h; outline: as §1
SiHa [4] = test: Cytotoxicity against human SiHa cells after 4 hrs under strict hypoxic condition; type: functional, cell-based; settings: Homo sapiens, SiHa, 4 h
HT-29 [5] = test: Hypoxic cytotoxicity ratio, ratio of aerobic IC50 to anoxic IC50 for human HT-29 cells; type: functional
HT-29 [6] = test: Cytotoxicity against human HT-29 cells after 4 hrs under strict hypoxic condition; type: functional, cell-based; settings: Homo sapiens, HT-29, 4 h
HT-29 [7] = test: Cytotoxicity against human HT-29 cells assessed as AUC-time curve providing 10% surviving fraction by clonogenic assay; type: functional
SiHa [8] = test: Hypoxic cytotoxicity ratio, ratio of aerobic IC50 to anoxic IC50 for human SiHa cells; type: functional
[9] = culture medium with 5% fetal calf serum, read-out: solubility

Compound	solubility ([1]; serum) [mM]	Activity (HT-29 [2]) [min⁻¹]	Activity (HT-29 [3]; 1 h) [µM]	solubility [1, 9] [mM]	IC50 (SiHa [4]) [µM]	Ratio IC50 (HT-29 [5])	IC50 (HT-29 [6]) [µM]	Activity (HT-29 [7]) [µM·h]	Ratio IC50 (SiHa [8])	Activity (HT-29 [3]) [µM]
CN(C)CCNc1n[n+]([O-])c2cc3c(cc2[n+]1[O-])OCO3	> 50	0.87	4310							
Nc1n[n+]([O-])c2cc3c(cc2[n+]1[O-])OCC3				0.1	23	4	117			
CCc1n[n+]([O-])c2cc3c(cc2[n+]1[O-])CC(CO)C3 (stereo not given)		0.47		5	6.5	45	17	49.7	48	2096
[O-][n+]1nc(NCCCN2CCOCC2)[n+]([O-])c2cc3c(cc21)OCC3		0.2		> 49	3.4	8	22	116	28	2660
CCNc1n[n+]([O-])c2cc3c(cc2[n+]1[O-])CN(C)CC3				> 47	1.1	59	2.6		100	
CCc1n[n+]([O-])c2cc3c(cc2[n+]1[O-])CN(C)CC3				> 47	3.1	2	13.1		6	
CN(C)CCNc1n[n+]([O-])c2cc3c(cc2[n+]1[O-])OCC3		0.6		49	1.9	46	5.2	43.3	128	3000
CCN(CC)CCNc1n[n+]([O-])c2cc3c(cc2[n+]1[O-])OCC3		0.26		47	3.4	113	10	58	122	1718
[O-][n+]1nc(NCCCN2CCOCC2)[n+]([O-])c2cc3c(cc21)CCO3		0.23		46	29	6	49	82.1	14	2155
CCNc1n[n+]([O-])c2cc3c(cc2[n+]1[O-])CC(N(C)C)C3 (stereo not given)				46						
CCN1Cc2cc3c(cc2C1)[n+]([O-])c(N)n[n+]3[O-]		2.2		6	0.8		1.5	8.1	80	2022
CC1Cc2cc3c(cc2C1)[n+]([O-])c(CCCO)n[n+]3[O-] (stereo not given)		0.24		10	8	80	13	85.3	104	2394
CN(C)CCNc1n[n+]([O-])c2c3c(ccc2[n+]1[O-])OCCC3		0.59		47	0.7	14	4.1	46.1	66	3124
CC1Cc2cc3c(cc2C1)[n+]([O-])c(CCCN1CCOCC1)n[n+]3[O-] (stereo not given)		0.96		36						2059
Nc1n[n+]([O-])c2cc3c(cc2[n+]1[O-])CCC3		0.47		3	8.3	27	15.2	106	31	7735
CCN(CC)CCNc1n[n+]([O-])c2cc3c(cc2[n+]1[O-])CCC3		1.08		48	1.1	61	4.1	36.3	133	4521
[O-][n+]1nc(NCCN2CCCCC2)[n+]([O-])c2ccc3c(c21)CCC3		1.6		36	1	53	4.9	27.2	51	5022
[O-][n+]1nc(NCCCN2CCOCC2)[n+]([O-])c2ccc3c(c21)CCC3		0.2		46	13.9	24	38	176.4	33	4108
CC1Cc2cc3c(cc2C1)[n+]([O-])c(NCCN(C)C)n[n+]3[O-] (stereo not given)		1.49		> 49	1.4	54	3.5	23	97	3057
CC1Cc2cc3c(cc2C1)[n+]([O-])c(NCCCN1CCOCC1)n[n+]3[O-] (stereo not given)		0.13		> 49	8.4	25	19	122.9	50	1903
[O-][n+]1nc(NCCCN2CCOCC2)[n+]([O-])c2cc3c(cc21)CCC3		0.19		48	8.8	20	21.4	76.2	44	1715
CCN(CC)CCNc1n[n+]([O-])c2c3c(ccc2[n+]1[O-])CCC3		0.97		> 49	0.9	17	4.2	35.1	64	3806
CCCN(CCC)CCNc1n[n+]([O-])c2c3c(ccc2[n+]1[O-])CCC3		0.73		40	3.3	7	12.4	66.3	23	5626
[O-][n+]1nc(NCCCN2CCOCC2)[n+]([O-])c2cc3c(cc21)CCCC3		0.69		49	2.6	25	6.3	41.6	54	3294
CN(C)CCNc1n[n+]([O-])c2c3c(ccc2[n+]1[O-])CCCC3		1.78		47	1	18	3.4	19.5	64	4223
CN(C)CCNc1n[n+]([O-])c2cc3c(cc2[n+]1[O-])CCCCC3		1.52		> 53	1.2	54	5.2	30.6	88	5404
